How the values were obtained:
[1] = Solvolytic stability of compound was measured relative to p-hydroxyphenethyl bromide; assay type: functional, Rattus norvegicus
[2] = species on record: Rattus norvegicus; assay: Percent injected dose per gram kidney at 1 hr; assay type: functional
Outline: (§1)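 Immature (25-day, ca. 50 g) Sprague-Dawley female rats received an iv injection (jugular or tail vein) of HPLC-purified tracer in ethanol plus 0.9% NaCl/rat serum 1:1. Doses were 2 μCi [125I]iodo tracer (≤15 pmol), or 2 μCi [77Br]bromo tracer (≤1.25 pmol) with 2 μCi 16α-[125I]iodoestradiol. Animals were killed at 1 h; blood and tissues were weighed and γ-counted. Blocking: coinjected unlabeled estradiol, 9 μg (iodo) or 18 μg (bromo). Mean ± SD.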

[3] = species on record: Rattus norvegicus; assay: Percent injected dose per gram kidney at 1 hr with unlabeled estradiol; assay type: functional; outline: as §1
[4] = species on record: Rattus norvegicus; assay: Percent injected dose per gram liver at 1 hr; assay type: functional
Outline: (§2)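 Immature (25 day) female Sprague-Dawley rats (ca. 50 g) were dosed iv (jugular or tail vein) in ethanol plus 0.9% NaCl/rat serum (1:1). Doses were 2 μCi of [125I]iodonorhexestrol (≤15 pmol/dose), or 2 μCi each of [77Br]bromonorhexestrol (≤1.25 pmol/dose) and 16α-[125I]iodoestradiol (2 pmol/dose). Rats were killed at 1, 3 or 6 h; blood and tissues were weighed and γ-counted. Thyroid weight assumed 0.005 g/100 g body weight. Mean ± SD.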

[5] = species on record: Rattus norvegicus; assay: Percent injected dose per gram liver at 1 hr with unlabeled estradiol; assay type: functional
Outline: (§3)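 Same iv biodistribution in immature female rats, killed at 1 h, with unlabeled estradiol coinjected to block receptor uptake: 9 μg with [125I]iodonorhexestrol (3 rats), 18 μg with the [77Br]bromonorhexestrol/16α-[125I]iodoestradiol pair (5 rats). Tissue and blood radioactivity were counted as % injected dose/g and tissue-to-blood ratio.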

[6] = species on record: Rattus norvegicus; assay: Percent injected dose per gram lung at 1 hr; assay type: functional; outline: as §2
[7] = species on record: Rattus norvegicus; assay: Percent injected dose per gram lung at 1 hr with unlabeled estradiol; assay type: functional; outline: as §3
[8] = species on record: Rattus norvegicus; assay: Percent injected dose per gram spleen at 1 hr; assay type: functional; outline: as §2
[9] = species on record: Rattus norvegicus; assay: Percent injected dose per gram spleen at 1 hr with unlabeled estradiol; assay type: functional; outline: as §3
[10] = species on record: Rattus norvegicus; assay: Percent injected dose per gram thyroid at 1 hr; assay type: functional, Thyroid gland; outline: as §2
[11] = species on record: Rattus norvegicus; assay: Percent injected dose per gram thyroid at 1 hr with unlabeled estradiol; assay type: functional, Thyroid gland; outline: as §3
[12] = species on record: Rattus norvegicus; assay: Percent injected dose per gram Uterus at 1 hr with unlabeled estradiol.; assay type: functional; outline: as §1
[13] = species on record: Rattus norvegicus; assay: Percent injected dose per gram blood at 1 hr; assay type: functional; outline: as §1
[14] = species on record: Rattus norvegicus; assay: Percent injected dose per gram blood at 1 hr with unlabeled estradiol; assay type: functional; outline: as §1
[15] = species on record: Rattus norvegicus; assay: Percent injected dose per gram esophagus at 1 hr; assay type: functional; outline: as §1
[16] = species on record: Rattus norvegicus; assay: Percent injected dose per gram esophagus at 1 hr with unlabeled estradiol; assay type: functional; outline: as §1
[17] = species on record: Rattus norvegicus; assay: Percent injected dose per gram Muscle at 1 hr with unlabeled estradiol; assay type: functional; outline: as §1
[18] = species on record: Rattus norvegicus; assay: Percent injected dose per gram Ovaries at 1 hr; assay type: functional; outline: as §1
[19] = species on record: Rattus norvegicus; assay: Percent injected dose per gram Ovaries at 1 hr with unlabeled estradiol; assay type: functional; outline: as §1
[20] = species on record: Rattus norvegicus; assay: Percent injected dose per gram Uterus at 1 hr; assay type: functional; outline: as §1
[21] = Ovary/blood distribution ratio was determined in immature female rats at 1 hr; assay type: functional; outline: as §1
[22] = Ovary/blood distribution ratio was determined in immature female rats at 1 hr with unlabeled estradiol; assay type: functional; outline: as §1
[23] = Spleen/blood distribution ratio was determined immature female rats at 1 hr; assay type: functional; outline: as §2
[24] = Esophagus/blood distribution ratio was determined in immature female rats at 1 hr with unlabeled estradiol; assay type: functional; outline: as §1
[25] = Muscle/blood distribution ratio was determined immature female rats at 1 hr with unlabeled estradiol; assay type: functional; outline: as §1
[26] = Liver/blood distribution ratio was determined in immature female rats at 1 hr; assay type: functional; outline: as §1
[27] = Liver/blood distribution ratio was determined in immature female rats at 1 hr with unlabeled estradiol; assay type: functional; outline: as §1
[28] = Lung/blood distribution ratio was determined in immature female rats at 1 hr; assay type: functional; outline: as §1
[29] = Spleen/blood distribution ratio was determined in immature female rats at 1 hr with unlabeled estradiol; assay type: functional
[30] = Kidney/blood distribution ratio was determined in immature female rats at 1 hr; assay type: functional; outline: as §1
[31] = Kidney/blood distribution ratio was determined in immature female rats at 1 hr with unlabeled estradiol; assay type: functional; outline: as §1
[32] = Tissue/blood distribution ratio was measured in immature female rats at 1 hr; assay type: functional; outline: as §2
[33] = Tissue/blood distribution ratio was measured in immature female rats at 1h, unlabeled estradiol (18 microg) coinjected; assay type: functional
Outline: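 Immature female rats given iv [77Br]bromonorhexestrol with 16α-[125I]iodoestradiol (2 μCi each) plus 18 μg unlabeled estradiol coinjected; killed at 1 h. Tissue and blood were weighed and counted, and tissue-to-blood radioactivity ratios were computed; 5 animals, mean ± SD.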

[34] = Thyroid/blood distribution ratio was determined in immature female rats at 1 hr; assay type: functional; outline: as §2
[35] = Thyroid/blood distribution ratio was determined in immature female rats at 1 hr with unlabeled estradiol; assay type: functional; outline: as §3
[36] = Uterus/blood distribution ratio was measured in immature female rats at 1 hr; assay type: functional; outline: as §2
[37] = Uterus/blood distribution of compound was measured in immature female rats at 1 hr with unlabeled estradiol; assay type: functional; outline: as §3
[38] = species on record: Rattus norvegicus; assay: Percent injected dose per gram Muscle at 1 hr; assay type: functional; outline: as §1
[39] = Lung/blood distribution ratio was determined in immature female rats at 1 hr with unlabeled estradiol; assay type: functional; outline: as §1
[40] = Esophagus/blood distribution ratio was determined in immature female rats at 1 hr; assay type: functional; outline: as §1

For CC[C@H](c1ccc(O)cc1)[C@@H](CI)c1ccc(O)cc1, which 1/krel [1] is on record?
The 1/krel was 0.71.

And the Injected dose [2]?
Its Injected dose is 1.8%.

What about the Injected dose [3] of the same compound?
Its Injected dose is 1.9%.

What about the Injected dose [4] of the same compound?
The Injected dose was 2%.

And the Injected dose [5]?
Its Injected dose is 2.5%.

And the Injected dose [6]?
Its Injected dose is 1.4%.

And the Injected dose [7]?
The Injected dose was 1.8%.

What about the Injected dose [8] of the same compound?
The Injected dose was 1.2%.

And the Injected dose [9]?
Its Injected dose is 1.3%.

And the Injected dose [10]?
The Injected dose was 619%.

What about the Injected dose [11] of the same compound?
Its Injected dose is 474.5%.

And the Injected dose [12]?
The Injected dose was 4.9%.

And the Injected dose [13]?
The Injected dose was 1.3%.

And the Injected dose [14]?
Its Injected dose is 1.5%.

And the Injected dose [15]?
Its Injected dose is 8.3%.

What about the Injected dose [16] of the same compound?
Its Injected dose is 5.4%.

What about the Injected dose [17] of the same compound?
Its Injected dose is 2.7%.

And the Injected dose [18]?
The Injected dose was 4.8%.

And the Injected dose [19]?
The Injected dose was 4.9%.

What about the Injected dose [20] of the same compound?
The Injected dose was 15.7%.

And the Ratio [21]?
The Ratio was 3.7.

What about the Ratio [22] of the same compound?
Its Ratio is 3.2.

And the Ratio [23]?
Its Ratio is 0.9.

What about the Ratio [24] of the same compound?
Its Ratio is 3.6.

What about the Ratio [25] of the same compound?
The Ratio was 1.9.

What about the Ratio [26] of the same compound?
The Ratio was 1.

What about the Ratio [27] of the same compound?
Its Ratio is 1.6.

And the Ratio [28]?
Its Ratio is 1.1.

And the Ratio [29]?
Its Ratio is 0.9.

And the Ratio [30]?
The Ratio was 1.4.

What about the Ratio [31] of the same compound?
Its Ratio is 1.2.

What about the Ratio [32] of the same compound?
Its Ratio is 1.

And the Ratio [33]?
The Ratio was 1.

What about the Ratio [34] of the same compound?
The Ratio was 494.8.

And the Ratio [35]?
Its Ratio is 278.4.

And the Ratio [36]?
The Ratio was 11.3.

What about the Ratio [37] of the same compound?
Its Ratio is 3.3.

What about the Injected dose [38] of the same compound?
Its Injected dose is 1.6%.

And the Ratio [39]?
Its Ratio is 1.2.

What about the Ratio [40] of the same compound?
Its Ratio is 6.3.

Source: ChEMBL document CHEMBL1121966, “(2R*,3S*)-1-[125I]Iodo-2,3-bis(4-hydroxyphenyl)pentane ([125I]iodonorhexestrol) and (2R*,3S*)-1-[77Br]Bromo-2,3-bis(4-hydroxyphenyl)pentane ([77Br]bromonorhexestrol), two gamma-emitting estrogens that show receptor-mediated uptake by target tissues in vivo” (1982)
